# From PubChem BioAssay
# Calls of active or inactive are those of the source.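 The calls were made as follows, unless noted: active = viability at or below 10% of carrier control in both of two separate runs; inconclusive = viability at or below 10% in only one of the two runs; inactive = the rest.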
# What was measured:
# [1] = SK-BR-3 cell growth inhibitors, pilot screen, 24 h, human (AID 572); details: SK-BR-3 viability, CellTiter-Glo luminescence, at 10 µM, stronger effect = lower value;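 also: compound exposure lasted between 18 and 24 h rather than exactly 24 h; 100% = carrier-treated control wells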
# [2] = HUVEC growth inhibition – cell-based, human, primary screen (AID 575;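 active = viability at or below 30% in both replicate assays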;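 also: 100% = median of untreated cell wells with 0.1% DMSO on each plate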); details: HUVEC proliferation, CellTiter-Glo luminescence, 72 h; at 10 µM; stronger effect = lower value
# Summary of the method: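 Assay system: Primary human umbilical vein endothelial cells | Quantity: 1250 cells per well | Medium: Supplemented EBM, 2% fetal bovine serum | Detection: CellTiter-Glo luminescence measuring cellular ATP | Read-out: % viability vs DMSO wells | Plate: Collagen-coated 384-well format | Times: 72 h exposure, 37 °C, 5% CO2, 30 min RT equilibration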
# [3] = growth inhibitors of H69AR lung tumor, primary screen, human, duplicate replicates (AID 580;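 active = viability at or under a set limit in both replicates, limit being median viability minus 3 SD, cut at about 48% in these data, passing the limit was not always enough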;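 also: 100% = mean luminescence of untreated wells and 0% = no signal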); details: H69AR lung tumor cells viability, ATP luminescence, 72 h; at 10 µM; stronger effect = lower value
# [4] = reversal of MRP1-mediated doxorubicin resistance, pilot screen, H69AR cells, doxorubicin co-treatment (AID 601;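 active = viability loss from added drug above about 55%, and viability with drug at most 40%, in both replicates, limit read from the data, passing the limit was not always enough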); details: CellTiter-Glo, 72 h, at 10 µM; for differential viability (reversal): stronger effect = higher value
# [5] = 384-well plate pilot, post-Golgi transport modulator project, inhibition of yeast transport mutant growth (AID 636; in the data active = inhibition above about 31%); details: absorbance 615 nm, about 18 h, stronger effect = higher value
# [6] = growth suppression of yeast trafficking mutant, preliminary HTS, modulators of trafficking downstream of Golgi apparatus project, 1536-format plate, OD 615 nm (AID 637; in the data active = inhibition above about 30%); details: yeast transport mutant growth, absorbance 615 nm, 18 h; stronger effect = higher value
# [7] = H69AR cells + 2 uM doxorubicin, measured here: viability with 2 uM doxorubicin, stronger effect = lower value
# [8] = H69AR cells, compound alone cytotoxicity
SMILES,viability [1],viability [2],viability [3],differential viability (reversal) ([4]; H69AR cells + 2 uM doxorubicin),"viability [4, 7] [%]","viability [4, 8] [%]",inhibition [5],inhibition [6]
CCOc1ccc(C2C(C#N)=C(N)Oc3cc(C)n(Cc4ccco4)c(=O)c32)cc1OC (centres undefined),99% (inactive),84.2% (inactive),76.7% (inactive),-5.13% (inactive),81.9,76.7,-0.41% (inactive),-8.23% (inactive)
CC1C/C=C/C=C/C=C/C=C/C(O[C@@H]2O[C@H](C)[C@@H](O)[C@H](N)[C@@H]2O)CC2OC(O)(CC(O)CC3OC3/C=C/C(=O)O1)CC(O)C2C(=O)O (some centres undefined),121% (inactive),99.7% (inactive),92.3% (inactive),8.26% (inactive),84.1,92.3,2.6% (inactive),-2.67% (inactive)
CCN(CC)c1ccc(C(=O)n2cnc3ccccc32)cc1,111% (inactive),61.5% (inactive),15.1% (active),-53.7% (inactive),68.8,15.1,-3.33% (inactive),-2% (inactive)
CCCc1cc(N2CCCC2)n2nc(C)c(-c3ccccc3)c2n1,64% (inactive),94.7% (inactive),76.6% (inactive),-3.64% (inactive),80.2,76.6,-4.93% (inactive),5.27% (inactive)
COc1cc2[nH]c3c(=O)n(CCN(C(C)C)C(C)C)cnc3c2cc1OC,95% (inactive),99.1% (inactive),83.5% (inactive),-0.365% (inactive),83.9,83.5,-6.89% (inactive),4.91% (inactive)
Cc1nn(Cc2ccccc2)c(C)c1NC(=O)c1cc(-c2ccco2)on1,103% (inactive),108% (inactive),102% (inactive),19.6% (inactive),82.6,102,-5.6% (inactive),-0.55% (inactive)
Cc1ccc(-c2nnc3c4ccccc4c(C)nn23)cc1S(=O)(=O)N1CCN(C)CC1,85% (inactive),78.6% (inactive),74% (inactive),-16.7% (inactive),90.7,74,-5.2% (inactive),1.15% (inactive)
COc1ccc(CCN(Cc2cc3cccc(C)c3[nH]c2=O)C(=O)N2CCCC2)cc1OC,106% (inactive),104% (inactive),98.8% (inactive),1.51% (inactive),97.3,98.8,-2.6% (inactive),-0.36% (inactive)
CC(C)OC(=O)c1ccc(NC(=O)C2C3CC4OC(=O)C2C4C3)cc1 (centres undefined),104% (inactive),91.8% (inactive),95.6% (inactive),7.04% (inactive),88.5,95.6,-1.49% (inactive),-4.91% (inactive)
O=C(CCCOc1ccccc1)N1CCN(c2ccccn2)CC1,99% (inactive),97.7% (inactive),104% (inactive),5.88% (inactive),97.8,104,-0.39% (inactive),-5.74% (inactive)
Cc1ccc(-c2nnc(SCC(=O)N3c4ccccc4NC(=O)C3(C)C)n2N)cc1,65% (inactive),105% (inactive),98% (inactive),6.49% (inactive),91.5,98,-3.38% (inactive),0.36% (inactive)
Cc1csc(NC(=O)CCn2c(=O)oc3ccccc32)n1,91% (inactive),98.8% (inactive),94.4% (inactive),9.97% (inactive),84.5,94.4,-5.95% (inactive),1.45% (inactive)
CS(=O)(=O)N(CC(=O)N1CCc2ccccc2C1)c1ccc2c(c1)OCO2,129% (inactive),102% (inactive),102% (inactive),14.2% (inactive),87.8,102,-1.04% (inactive),2.13% (inactive)
Cc1[nH]nc2c1C(c1ccc(F)cc1)C1=C(CC(C)(C)CC1=O)N2 (centres undefined),126% (inactive),102% (inactive),87.4% (inactive),-0.39% (inactive),87.8,87.4,-5.14% (inactive),3.97% (inactive)
Cn1ncc2c(Nc3ccccc3Br)ncnc21,109% (inactive),101% (inactive),106% (inactive),13.5% (inactive),92.8,106,-7.67% (inactive),-2.55% (inactive)
COC(=O)CCC(=O)Nc1ccc(S(=O)(=O)N2CCCCCC2)cc1,103% (inactive),99.2% (inactive),100% (inactive),1.32% (inactive),98.8,100,-1.69% (inactive),1.15% (inactive)
COc1ccc(C(=O)NCCc2nnc(SCc3nc4ccccc4c(=O)[nH]3)n2C)cc1,101% (inactive),67.3% (inactive),83.4% (inactive),9.63% (inactive),73.8,83.4,-5.89% (inactive),2.42% (inactive)
O=C(NCCN1CCOCC1)c1ccc(CS(=O)(=O)Cc2ccccc2F)o1,59% (inactive),102% (inactive),108% (inactive),0.59% (inactive),107,108,-3.84% (inactive),1.64% (inactive)
CC(=O)OCC(=O)[C@@]1(O)CC[C@H]2[C@@H]3CCC4=CC(=O)CC[C@]4(C)[C@H]3[C@@H](O)C[C@@]21C,101% (inactive),74.1% (inactive),100% (inactive),2.38% (inactive),97.7,100,-4.29% (inactive),-1.17% (inactive)
CCC1CCCCN1c1nc(-c2ccncc2)nc2ccccc12 (centres undefined),76.5% (inactive),15.1% (active),14.5% (active),-40.4% (inactive),55,14.5,-0.79% (inactive),0.49% (inactive)
O=C(NCCCN1CCN(c2cccc(Cl)c2)CC1)c1ccc(N2CCCC2=O)cc1,69% (inactive),76.1% (inactive),89.1% (inactive),-5.41% (inactive),94.5,89.1,-1.1% (inactive),4.91% (inactive)
O=C(CN1CCN(c2ccccn2)CC1)N1c2ccccc2CCc2ccccc21,95% (inactive),88.1% (inactive),107% (inactive),-0.175% (inactive),108,107,-6.08% (inactive),-0.55% (inactive)
COc1cc(C2c3c(oc4c(C)cc(C)cc4c3=O)C(=O)N2Cc2cccnc2)ccc1O (centres undefined),78% (inactive),69.1% (inactive),80.2% (inactive),2.59% (inactive),77.6,80.2,0.13% (inactive),2.42% (inactive)
COCCn1c(C)cc(C(=O)COC(=O)c2ccc(N3CCCC3=O)cc2)c1C,95% (inactive),88.4% (inactive),92.3% (inactive),8.88% (inactive),83.4,92.3,-4.8% (inactive),2.18% (inactive)

SMILES,viability [1],viability [2],viability [3],differential viability (reversal) ([4]; H69AR cells + 2 uM doxorubicin),"viability [4, 7] [%]","viability [4, 8] [%]",inhibition [5],inhibition [6]
N[C@@H](Cc1ccc(O)c(I)c1)C(=O)O,87% (inactive),87.5% (inactive),105% (inactive),15.7% (inactive),89.3,105,-4.81% (inactive),-1.33% (inactive)
COc1cc([C@@H]2[C@H]3CN(C)CC=C3C(C#N)=C(N)C2(C#N)C#N)cc2c1OCO2,101% (inactive),93.1% (inactive),89.8% (inactive),-5.09% (inactive),94.8,89.8,-2.19% (inactive),0.18% (inactive)
O=C(CSCc1n[nH]c(=O)[nH]1)NCCOc1cccc(Oc2ccccc2)c1,103% (inactive),102% (inactive),104% (inactive),3.55% (inactive),100,104,-1.2% (inactive),2.73% (inactive)
N#CC1=C(N)C(C#N)(C#N)[C@H](c2ccsc2)[C@H]2COCC=C12,126% (inactive),96% (inactive),97.4% (inactive),2.33% (inactive),95.1,97.4,-6.03% (inactive),2.58% (inactive)
Cc1cc(C(C)(C)C)c(O)c(C)c1CC1=NCCN1,95% (inactive),93.4% (inactive),92.5% (inactive),2.26% (inactive),90.3,92.5,-9.04% (inactive),-3.23% (inactive)
Cc1c(CNCc2cccs2)c(C(=O)O)c(C)n1Cc1ccccc1,91% (inactive),109% (inactive),99.8% (inactive),5.63% (inactive),94.2,99.8,-3.97% (inactive),0.18% (inactive)
O=C(NCc1ccco1)c1cccc(S(=O)(=O)N2CCCCC2)c1,110% (inactive),99.3% (inactive),90.9% (inactive),-5.04% (inactive),96,90.9,4.66% (inactive),8.73% (inactive)
C(=N/n1c2ccccc2c2ccccc21)/c1ccco1,81% (inactive),77.9% (inactive),86.5% (inactive),-3.11% (inactive),89.6,86.5,-5.19% (inactive),0.49% (inactive)
CCN(C(=O)c1cccs1)c1nnc(-c2ccncc2)s1,105% (inactive),120% (inactive),92.5% (inactive),7.03% (inactive),85.5,92.5,-3.33% (inactive),2.91% (inactive)
Cc1ccc(S(=O)(=O)NCC(c2cccnc2)N(C)C)cc1 (centres undefined),96% (inactive),109% (inactive),95.1% (inactive),-8.1% (inactive),103,95.1,-5.75% (inactive),1.82% (inactive)
COc1ccc(C/C(O)=C(\C#N)c2nc3ccccc3s2)cc1,86% (inactive),48.8% (inactive),83.1% (inactive),-8.21% (inactive),91.3,83.1,-2.93% (inactive),0.36% (inactive)
Cn1c(=O)c2c(ncn2CCO)n(C)c1=O,119% (inactive),91% (inactive),100% (inactive),7.42% (inactive),93,100,0% (inactive),0.67% (inactive)
Cc1nnc(Nc2ccccn2)c2ccccc12,89% (inactive),81.1% (inactive),87.3% (inactive),-2.5% (inactive),89.8,87.3,0.27% (inactive),-4.84% (inactive)
CCN(CC)CCNC(=O)c1cc(Cl)c(N)cc1OC,89% (inactive),85.9% (inactive),93.8% (inactive),-8.38% (inactive),102,93.8,-3.25% (inactive),-2.5% (inactive)
Cc1ccc2nc(NC(=O)C3CCCN(S(=O)(=O)c4cccc5nonc45)C3)sc2c1 (centres undefined),97.5% (inactive),71.6% (inactive),76% (inactive),-14.8% (inactive),90.8,76,-4.34% (inactive),1.17% (inactive)
Cc1ccc(CN2C(=O)CCC2C(=O)NCCCN2CCCC(C)C2)cc1 (centres undefined),82% (inactive),113% (inactive),97.4% (inactive),8.96% (inactive),88.4,97.4,-3.07% (inactive),-3.45% (inactive)
Cc1cc(C)c2nc(C(F)(F)F)nc(NCCCN3CCCC3=O)c2c1,113% (inactive),51.4% (inactive),83.7% (inactive),-9.04% (inactive),92.7,83.7,-4.38% (inactive),0.65% (inactive)
Brc1ccc2[nH]c3nc(SCCN4CCOCC4)nnc3c2c1,100% (inactive),89.8% (inactive),87% (inactive),10.9% (inactive),76.2,87,2.21% (inactive),11.6% (inactive)
CC1CN(S(=O)(=O)c2ccc(Cl)c(C(F)(F)F)c2)CC(C)O1 (centres undefined),68% (inactive),111% (inactive),100% (inactive),8.69% (inactive),91.8,100,-9.32% (inactive),2% (inactive)
COc1ccccc1CNC(=O)C(C)NS(=O)(=O)c1ccccc1 (centres undefined),113% (inactive),106% (inactive),87.1% (inactive),-11% (inactive),98.1,87.1,-7.4% (inactive),-0.73% (inactive)
CC(=O)Nc1ccccc1O,111% (inactive),102% (inactive),96.1% (inactive),0.37% (inactive),95.7,96.1,-0.13% (inactive),4.5% (inactive)
c1cc2c(cc1Cn1cnnn1)OCO2,96% (inactive),96.9% (inactive),105% (inactive),12.3% (inactive),92.7,105,-1.95% (inactive),4.26% (inactive)
COCCn1c(-c2ccco2)nc2nc3ccccc3nc21,99.5% (inactive),99.1% (inactive),77.3% (inactive),-2.21% (inactive),79.6,77.3,-8.27% (inactive),3.28% (inactive)
Cc1cn(C2CC3OCC3O2)c(=O)[nH]c1=O (centres undefined),101% (inactive),110% (inactive),94.2% (inactive),-4.39% (inactive),98.5,94.2,-7.12% (inactive),-16.2% (inactive)
